Laboratory results published in ChEMBL document CHEMBL1773067.
Calls of active or inactive are those of the source. The rule behind the calls is not given here.

Key:
[1] = biological target: T1, Phosphotyrosine-protein phosphatase PTPB (Mycobacterium tuberculosis) (UniProt P96830); test: Inhibition of Mycobacterium tuberculosis N-terminal His6-tagged PTPB at 20 uM using pNPP as substrate
T1 sequence (whole entry): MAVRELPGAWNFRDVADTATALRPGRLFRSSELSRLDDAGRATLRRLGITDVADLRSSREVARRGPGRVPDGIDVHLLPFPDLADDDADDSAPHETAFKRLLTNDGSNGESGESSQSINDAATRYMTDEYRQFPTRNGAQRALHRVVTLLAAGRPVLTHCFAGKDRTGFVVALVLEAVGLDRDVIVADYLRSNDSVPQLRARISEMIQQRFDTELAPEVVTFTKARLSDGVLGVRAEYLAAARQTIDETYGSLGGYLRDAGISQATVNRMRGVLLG

[2] = biological target: T2, Phosphotyrosine-protein phosphatase PTPB (Mycobacterium tuberculosis, UniProt P96830); test: Inhibition of Mycobacterium tuberculosis N-terminal His6-tagged PTPB
T2 sequence (P96830 whole entry): T1 sequence (whole entry)

[3] = biological target: T2, Phosphotyrosine-protein phosphatase PTPB; test: Inhibition of Mycobacterium tuberculosis N-terminal His6-tagged PTPB preincubated with compound for 30 mins before pNPP substrate addition by microplate spectrophotometer analysis
[4] = biological target: T2, Phosphotyrosine-protein phosphatase PTPB; test: Inhibition of Mycobacterium tuberculosis PTPB expressed in Escherichia coli after 5 mins by microplate spectrophotometer analysis
[5] = biological target: T1, Phosphotyrosine-protein phosphatase PTPB (Mycobacterium tuberculosis); test: Inhibition of Mycobacterium tuberculosis PTPB expressed in mouse RAW 264.7 cells assessed as restoration of IFN gamma-induced ERK1/ERK2 phosphorylation after 30 mins by Western blotting; format: cell-based
Procedure, shortened: (§1)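 RAW 264.7 macrophages (DMEM, 10% FBS, 37°C, 5% CO₂) stably expressing HA-tagged mPTPB (electroporation, G418 0.5 mg/ml selection 2 weeks). Cells at 80% confluency lysed in Triton X-100 buffer with phosphatase/protease inhibitors; pERK1/2 detected by western blot.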

[6] = tested on: Mycobacterium tuberculosis; test: Antimycobacterial activity against Mycobacterium tuberculosis Erdman ATCC 35801 after 7 days by microplate alamar blue assay; format: functional; conditions: Erdman ATCC 35801, 168 h
Procedure, shortened: (§2)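 MABA read-out after 7 day incubation in Middlebrook 7H12 medium against replicating M. tuberculosis cultures.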

[7] = biological target: T2, Phosphotyrosine-protein phosphatase PTPB; test: Competitive inhibition of Mycobacterium tuberculosis N-terminal His6-tagged PTPB assessed as production of p-nitrophenol from pNPP substrate by Lineweaver-Burk plot analysis
[8] = tested on: Mycobacterium tuberculosis; test: Antimycobacterial activity against Mycobacterium tuberculosis H37Rv after 7 days by microplate alamar blue assay; format: functional; conditions: 168 h; procedure, shortened: as §2
J774.A1 = test: Cytotoxicity at mouse J774A1 cells up to 100 uM after 72 hrs by MTS assay; format: cell-based; conditions: j774.a1, 72 h
Procedure, shortened: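 J774A.1 cells exposed 72 h; viability from MTS conversion to formazan.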

[9] = tested on: Mycobacterium tuberculosis; test: Potentiation of IFN-gamma-induced antimycobacterial activity against Mycobacterium tuberculosis Erdman ATCC 35801 infected in mouse J774A.1 cells assessed as decrease in bacterial load at 10 uM after 7 days; format: functional, organism-based
Procedure, shortened: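 J774A.1 macrophages on cover slips infected 1 h at 37°C with M. tuberculosis Erdman (1-3 x10⁵ CFU/ml), rinsed, 16 h at 37°C/5% CO₂, then compound 10 µM with amikacin and IFN-γ 50 U/mL; triplicates. After 7 days cells lysed with 0.25% SDS, dilutions plated on 7H11 agar, colonies counted after 2-3 weeks.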

[10] = biological target: T1, Phosphotyrosine-protein phosphatase PTPB (Mycobacterium tuberculosis); conditions: RAW, 5 to 10 uM
[11] = biological target: T2, Phosphotyrosine-protein phosphatase PTPB; test: Non-competitive inhibition of Mycobacterium tuberculosis N-terminal His6-tagged PTPB assessed as production of p-nitrophenol from pNPP substrate by Lineweaver-Burk plot analysis
[12] = biological target: T1, Phosphotyrosine-protein phosphatase PTPB (Mycobacterium tuberculosis); test: Inhibition of Mycobacterium tuberculosis PTPB expressed in mouse RAW 264.7 cells assessed as restoration of IFN gamma-induced ERK1/ERK2 phosphorylation at 15 uM after 30 mins by Western blotting; format: cell-based; procedure, shortened: as §1
[13] = biological target: T1, Phosphotyrosine-protein phosphatase PTPB (Mycobacterium tuberculosis); test: Inhibition of Mycobacterium tuberculosis PTPB expressed in mouse RAW 264.7 cells assessed as restoration of IFN gamma-induced ERK1/ERK2 phosphorylation at 10 uM after 30 mins by Western blotting; format: cell-based; procedure, shortened: as §1

Row | Compound | inhibition [1] | IC50 [2] | IC50 [3] | other results
1 | Cc1ccccc1NS(=O)(=O)c1ccc2c3c(cccc13)C(=O)N2 | inactive |  |  | 
2 | CCN1CCN(C(c2cccs2)C(C)NC(=O)C(=O)N2CCOCC2)CC1 (configuration not stated) | inactive |  |  | 
3 | O=C1Nc2ccc(S(=O)(=O)Nc3ccc4oc5c(c4c3)CCCC5)c3cccc1c23 |  | 10.3 µM | 10.8 µM | 
4 | COc1ccc(N2CCN(C(c3cccs3)C(C)NC(=O)C(=O)NCc3ccco3)CC2)cc1 (configuration not stated) |  | 4.8 µM | 6.3 µM | IC50 [4]: 5.6 µM; inhibition [5]: Dose-dependent effect; MIC [6]: > 100 µM; Ki [7]: 3.2 µM; MIC [8]: > 100 µM; Activity (J774.A1): Non-toxic; Activity [9]: Active
5 | O=C1Nc2ccc(S(=O)(=O)NCCO)c3cccc1c23 | inactive |  |  | 
6 | CC(NC(=O)C(=O)NCc1cccnc1)C(c1cccs1)N1CCN(c2ccc(F)cc2)CC1 (configuration not stated) |  | 9.1 µM | 14 µM | IC50 [4]: 11.5 µM; inhibition [5]: Dose-dependent effect; Ki [7]: 4 µM
7 | CC(NC(=O)C(=O)N1CCCCC1)C(c1cccs1)N1CCN(C)CC1 (configuration not stated) | inactive |  |  | 
8 | CCCCCOC(=O)c1c(C)oc2ccc(NS(=O)(=O)c3ccc4c5c(cccc35)C(=O)N4)cc12 |  | 21.1 µM | 20.8 µM | 
9 | CC(NC(=O)C(=O)NCc1ccc2c(c1)OCO2)C(c1cccs1)N1CCN(c2ccccc2)CC1 (configuration not stated) |  | 30.4 µM | 25.1 µM | 
10 | CCCCc1ccc(NS(=O)(=O)c2ccc3c4c(cccc24)C(=O)N3)cc1 |  | 1.2 µM | 1.4 µM | IC50 [4]: 1.3 µM; inhibition [10]: Active; MIC [6]: > 100 µM; Ki [11]: 1100 nM; MIC [8]: > 100 µM; Activity (J774.A1): Non-toxic; Activity [9]: Active
11 | CC(NC(=O)C(=O)NCc1ccco1)C(c1cccs1)N1CCN(C)CC1 (configuration not stated) | inactive |  |  | 
12 | CC(NC(=O)C(=O)NCCc1c[nH]c2ccccc12)C(c1cccs1)N1CCN(c2ccc(F)cc2)CC1 (configuration not stated) |  | 12.1 µM | 17.5 µM | 
13 | COc1ccc(N2CCN(C(c3cccs3)C(C)NC(=O)C(=O)N3CCCCC3)CC2)cc1 (configuration not stated) | inactive |  |  | inhibition [12]: inactive
14 | COc1ccc(N2CCN(C(c3cccs3)C(C)NC(=O)C(=O)N3CCCC3)CC2)cc1 (configuration not stated) | inactive |  |  | 
15 | CC(NC(=O)C(=O)N1CCCCC1)C(c1cccs1)N1CCN(c2ccc(F)cc2)CC1 (configuration not stated) | inactive |  |  | 
16 | CNS(=O)(=O)c1ccc2c3c(cccc13)C(=O)N2 | inactive |  |  | 
17 | CC(NS(=O)(=O)c1ccc2c3c(cccc13)C(=O)N2)C1C2CC3CC(C2)CC1C3 (configuration not stated) | inactive |  |  | 
18 | CCN1CCN(C(c2cccs2)C(C)NC(=O)C(=O)NCCc2c[nH]c3ccccc23)CC1 (configuration not stated) | inactive |  |  | 
19 | O=C1Nc2ccc(S(=O)(=O)N(CCO)CCO)c3cccc1c23 | inactive |  |  | 
20 | O=C1Nc2ccc(S(=O)(=O)N3CCOCC3)c3cccc1c23 | inactive |  |  | 
21 | Cc1oc2ccc(NS(=O)(=O)c3ccc4c5c(cccc35)C(=O)N4)cc2c1C(=O)OC(C)C | inactive |  |  | 
22 | CC(NC(=O)C(=O)N1CCCCC1)C(c1cccs1)N1CCN(c2ccccc2)CC1 (configuration not stated) | inactive |  |  | 
23 | O=C1Nc2ccc(S(=O)(=O)Nc3cc(Cl)c(O)c4ccccc34)c3cccc1c23 |  | 15.5 µM | 12.8 µM | 
24 | CCCCCCCOC(=O)c1c(C)oc2ccc(NS(=O)(=O)c3ccc4c5c(cccc35)C(=O)N4)cc12 |  | 19.5 µM | 22.8 µM | 
25 | COc1ccccc1CNC(=O)C(=O)NC(C)C(c1cccs1)N1CCN(c2ccc(F)cc2)CC1 (configuration not stated) |  | 11.4 µM | 15.8 µM | 
26 | O=C1Nc2ccc(S(=O)(=O)NCc3ccccc3)c3cccc1c23 | inactive |  |  | 
27 | NS(=O)(=O)c1ccc2c3c(cccc13)C(=O)N2 | inactive |  |  | inhibition [13]: inactive
28 | Cc1cccc(NS(=O)(=O)c2ccc3c4c(cccc24)C(=O)N3)c1C | inactive |  |  | 
